MIC data for 6 compounds are collected here from ChEMBL document CHEMBL1629640, “Antimicrobial activities of jadomycin B and structurally related analogues” (2009).

≈ marks a conversion by molar mass, not a printed value.

Assay [1] concerns Staphylococcus aureus. Put plainly: Antimicrobial activity against Staphylococcus aureus C622 by broth microdilution method. Type of assay: functional. In a few lines: (§1)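 Preliminary MIC screen by twofold serial broth microdilution in Mueller-Hinton broth, 0.5% DMSO final, with a DMSO-only control. Overnight mid-log cultures were diluted 100-fold, grown 4 h, then diluted 10−6 and added to wells. Plates were incubated overnight and growth read visually. Inhibition was defined as growth ≤ half of control. Three replicates per strain.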
A general note: In broth dilution the organism is exposed to a series of concentrations in liquid medium.

Assay [2] concerns Staphylococcus aureus. Description: Antimicrobial activity against methicillin-resistant Staphylococcus aureus C623 by broth microdilution method. Type of assay: functional. In a few lines:
as §1

The subject of assay [3] is Staphylococcus aureus. Description: Antimicrobial activity against Staphylococcus aureus 305 by broth microdilution method. It counts as functional. In a few lines:
as §1

In assay [4] the test system is Staphylococcus aureus. Description: Antimicrobial activity against Staphylococcus aureus Becker CP8 by broth microdilution method. Type of assay: functional. In a few lines:
as §1

Assay [5] has as its system Staphylococcus epidermidis. Description: Antimicrobial activity against Staphylococcus epidermidis C960 by broth microdilution method. Type of assay: functional. In a few lines: (§2)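 Preliminary screen by broth microdilution. Jadomycins dissolved in 100% DMSO and diluted to a 2.56 mg ml−1 working stock in 5% DMSO. First well held 0.5% DMSO final, followed by twofold serial dilutions in broth. A DMSO-only control was included. Strains were grown in Mueller-Hinton broth to mid-log, diluted 100-fold, incubated 4 h, then diluted 10−6. Plates were incubated overnight and growth was read visually. MIC defined as growth ≤ half of control. Three replicates.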

The subject of assay [6] is Staphylococcus epidermidis. Put plainly: Antimicrobial activity against Staphylococcus epidermidis isolate C621 by broth microdilution method. Type of assay: functional. In short, it runs like this:
as §2

Assay [7] relates to Pseudomonas aeruginosa. Description: Antimicrobial activity against Pseudomonas aeruginosa H187 by broth microdilution method. Type of assay: functional. In short, it runs like this: as §2
In assay [8] the test system is Pseudomonas aeruginosa. Put plainly: Antimicrobial activity against Pseudomonas aeruginosa H188 by broth microdilution method. Type of assay: functional. In a few lines: as §2
Assay [9] deals with Enterococcus faecalis. Description: Antimicrobial activity against Enterococcus faecalis C625 by broth microdilution method. It counts as functional. In short, it runs like this:
as §2

Assay [10] deals with Bacillus subtilis. Put plainly: Antimicrobial activity against Bacillus subtilis C971 by broth microdilution method. It counts as functional. In short, it runs like this:
as §2

For assay [11], the system named is Staphylococcus aureus. Description: Antimicrobial activity against Staphylococcus aureus ATCC 55804 by broth microdilution method.
Assay [12] relates to Staphylococcus aureus. Description: Antimicrobial activity against methicillin-resistant Staphylococcus aureus C623 by CLSI method. It counts as functional. In a few lines: (§3)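 MIC by CLSI broth microdilution in cation-adjusted Mueller-Hinton broth at 5 × 10^5 CFU ml−1 final (5 × 10^4 CFU/well).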
Assay [13] deals with Staphylococcus aureus. Put plainly: Antimicrobial activity against Staphylococcus aureus 305 by CLSI method. It counts as functional. In a few lines: as §3
The test system of assay [14] is Staphylococcus epidermidis. Put plainly: Antimicrobial activity against Staphylococcus epidermidis C960 by CLSI method. Type of assay: functional.

Take `CC[C@H]1OC(=O)[C@H](C)[C@@H](O[C@H]2C[C@@](C)(OC)[C@@H](O)[C@H](C)O2)[C@H](C)[C@@H](O[C@@H]2O[C@H](C)C[C@H](N(C)C)[C@H]2O)[C@](C)(O)C[C@@H](C)C(=O)[C@H](C)[C@@H](O)[C@]1(C)O` [ERYTHROMYCIN]: the minimum inhibitory concentration (MIC) (as a rule, the smallest concentration in the dilution series that meets the test's criterion for growth inhibition) in assay [1] is below 1 mg/L; in assay [2], above 128 mg/L; in assay [3], below 0.25 mg/L; in assay [4] it was below 0.25 mg/L; in [5], below 0.125 mg/L; in [6], below 0.125 mg/L. Moreover, the minimum inhibitory concentration (MIC) in [7] was above 2 mg/L; in assay [8], above 2 mg/L; in [9] it was 1 mg/L (≈ 1.36 µM); in assay [10] it was below 0.125 mg/L; in [11], below 0.25 mg/L.

With `CSCC[C@@H]1C(=O)O[C@H]2c3cc(C)cc(O)c3C3=C(C(=O)c4c(O[C@H]5C[C@@H](O)[C@@H](O)[C@H](C)O5)cccc4C3=O)N12` [JADOMYCIN DM], the MIC is 2 mg/L (≈ 3.52 µM) in assay [1]; 4 mg/L (≈ 7.05 µM) in assay [2]; 32 mg/L (≈ 56.4 µM) in assay [3]; 16 mg/L (≈ 28.2 µM) in assay [4]; below 1 mg/L in [5]; 2 mg/L (≈ 3.52 µM) in [6]. The MIC in assay [7] was above 128 mg/L; in [8], above 128 mg/L; in [9] it was above 128 mg/L; in [10], 16 mg/L (≈ 28.2 µM); in assay [12] it was 16 mg/L (≈ 28.2 µM); in assay [13], 32 mg/L (≈ 56.4 µM). Further, the MIC in [14] came to 2 mg/L (≈ 3.52 µM); in assay [11] it was 64 mg/L (≈ 113 µM).

In the case of `Cc1cc(O)c2c(c1)[C@@H]1OC(=O)[C@H](Cc3ccc(O)cc3)N1C1=C2C(=O)c2cccc(O[C@H]3C[C@@H](O)[C@@H](O)[C@H](C)O3)c2C1=O` [JADOMYCIN Y], the MIC was 8 mg/L (≈ 13.3 µM) in assay [1]; 8 mg/L (≈ 13.3 µM) in [2]; 4 mg/L (≈ 6.67 µM) in [3]; 4 mg/L (≈ 6.67 µM) in assay [4]; below 1 mg/L in [5]; 2 mg/L (≈ 3.34 µM) in assay [6]. Further, the minimum inhibitory concentration (MIC) in [7] was above 128 mg/L; in [8], above 128 mg/L; in [9] it was above 128 mg/L; in assay [10], 8 mg/L (≈ 13.3 µM); in assay [11] it was 16 mg/L (≈ 26.7 µM).

For `Cc1cc(O)c2c(c1)[C@@H]1OC(=O)[C@H](CO)N1C1=C2C(=O)c2cccc(O[C@H]3C[C@@H](O)[C@@H](O)[C@H](C)O3)c2C1=O` [JADOMYCIN S], the MIC in [3] is 8 mg/L (≈ 15.3 µM); in assay [4] it was 8 mg/L (≈ 15.3 µM); in assay [5] it was 1 mg/L (≈ 1.91 µM); in assay [6] it was 4 mg/L (≈ 7.64 µM); in [7], above 128 mg/L; in assay [8] it was above 128 mg/L. The minimum inhibitory concentration (MIC) in assay [9] is above 128 mg/L; in assay [10], 16 mg/L (≈ 30.6 µM); in assay [12], 32 mg/L (≈ 61.1 µM); in [13], 32 mg/L (≈ 61.1 µM); in assay [14], 0.5 mg/L (≈ 0.955 µM); in [11], 32 mg/L (≈ 61.1 µM).

`CC[C@H](C)[C@H]1C(=O)O[C@H]2c3cc(C)cc(O)c3C3=C(C(=O)c4c(O[C@H]5C[C@@H](O)[C@@H](O)[C@H](C)O5)cccc4C3=O)N12` [JADOMYCIN B]: the MIC is 2 mg/L (≈ 3.64 µM) in [1]; below 1 mg/L in [2]; below 1 mg/L in [3]; 2 mg/L (≈ 3.64 µM) in assay [4]; below 1 mg/L in assay [5]; below 1 mg/L in [6]. Besides, the MIC in [7] was above 128 mg/L; in assay [8], above 128 mg/L; in assay [9] it was 32 mg/L (≈ 58.2 µM); in [10] it was 4 mg/L (≈ 7.28 µM); in [12] it was 8 mg/L (≈ 14.6 µM); in assay [13], 4 mg/L (≈ 7.28 µM). Further, the results for the MIC in assay [14] and in assay [11] were 0.5 mg/L (≈ 0.91 µM) and 4 mg/L (≈ 7.28 µM), respectively.

Take `Cc1cc(O)c2c(c1)[C@@H]1OC(=O)CN1C1=C2C(=O)c2cccc(O[C@H]3C[C@@H](O)[C@@H](O)[C@H](C)O3)c2C1=O` [JADOMYCIN G]: the MIC amounted to 64 mg/L (≈ 130 µM) in assay [1]; 32 mg/L (≈ 64.8 µM) in [2]; 64 mg/L (≈ 130 µM) in assay [3]; 32 mg/L (≈ 64.8 µM) in [4]; 2 mg/L (≈ 4.05 µM) in assay [5]; 8 mg/L (≈ 16.2 µM) in assay [6]. For the same compound, the minimal inhibitory concentration (MIC) in assay [7] is above 128 mg/L; in assay [8], above 128 mg/L; in assay [9], above 128 mg/L; in [10], 64 mg/L (≈ 130 µM); in assay [12], above 128 mg/L; in assay [13], above 128 mg/L. Further, the minimum inhibitory concentration (MIC) in [14] was 32 mg/L (≈ 64.8 µM); in assay [11] it was 64 mg/L (≈ 130 µM).
